APJ antagonist = APJ receptor antagonism. inhibition, % at 20 µM. AID 2521. 330,000 tested, 0.32% active. CHO-K1 APJ beta-arrestin complementation, luminescence;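 active = inhibition above about 40% at 20 µM, limit read from the data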;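 note: cells challenged with 10 nM apelin-13 agonist together with compound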
CCR6 antagonist = blocks CCL20-driven beta-arrestin recruitment at human CCR6. AID 493098. P51684. CHO-K1 CCR6 PathHunter beta-arrestin, luminescence, CCL20-stimulated. inhibition, % at 20 µM. 340,000 tested, 0.49% active;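 active = compounds whose inhibition of the agonist-driven luminescence signal at 20 µM reaches about 50%, limit read from the data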;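 note: cells stimulated with CCL20 at 14 nM final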
Target sequence (P51684 whole entry, looked up): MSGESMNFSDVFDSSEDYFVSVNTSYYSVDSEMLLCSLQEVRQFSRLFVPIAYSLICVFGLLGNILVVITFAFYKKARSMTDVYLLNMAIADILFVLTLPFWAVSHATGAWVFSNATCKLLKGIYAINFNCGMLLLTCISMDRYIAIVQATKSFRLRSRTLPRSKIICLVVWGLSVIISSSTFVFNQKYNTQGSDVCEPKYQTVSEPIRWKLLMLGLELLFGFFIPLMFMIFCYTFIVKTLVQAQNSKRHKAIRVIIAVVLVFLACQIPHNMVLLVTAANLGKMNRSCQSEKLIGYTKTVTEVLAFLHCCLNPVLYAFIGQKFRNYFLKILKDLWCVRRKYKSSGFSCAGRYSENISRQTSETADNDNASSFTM
EBI2 antag = blocks human EBI2 receptor beta-arrestin signaling; EBI2 beta-arrestin recruitment, luminescence, 7a,25-OHC stimulated; 360,000 tested, 0.81% active; inhibition, % at 5 µM; AID 651636; P32249; in the data active = inhibition above about 38%;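 note: enzyme fragment complementation signal reports receptor beta-arrestin coupling in cells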
CXCR6 inh = inhibitors of human CXCR6 receptor; O00574; CHO-K1 PathHunter CXCR6 beta-arrestin, luminescence; inhibition, % at 20 µM; 360,000 tested, 0.36% active; AID 602244; in the data active = inhibition above about 34%, passing the limit was not always enough;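 note: antagonist mode with CXCL16 agonist at 10 nM final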
APJ agonist = agonists of human APJ apelin receptor | AID 2520 | 330,000 tested, 0.11% active | activation, % at 20 µM | CHO-K1 APJ PathHunter beta-arrestin, luminescence; 0% DMSO wells, 100% apelin | P35414;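 active = activation more than six SD over the plate average, tested at 20 µM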
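Material: engineered CHO-K1 APJ arrestin reporter cells; amount: 1000 CHO-K1 reporter cells seeded per well; incubation: compound stimulation 90 min at 25 °C, detection 60 min; signal: luminescent beta-gal fragment complementation, chemiluminescent substrate; read-out basis: APJ agonist activity; controls: DMSO-only wells as negative, 10 nM Apelin-13 as positive control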
APJ ag conf = APJ receptor agonism confirmation | shares compounds with APJ agonist | CHO-K1 APJ PathHunter beta-arrestin, luminescence | activation, % at 20 µM | 310 tested, 10% active | AID 2764;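 active = activation above 40%, taking the highest of four retests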
Numbers stand for hits; i = inactive; nt = not tested or not shown. In the library only some 1.5% were active in any assay of this set; here they are far more common.

SMILES	APJ antagonist	CCR6 antagonist	EBI2 antag	CXCR6 inh	APJ agonist	APJ ag conf
CC1=C(C(=O)OCc2ccc3c(c2)OCO3)C(c2ccc(F)cc2)NC(=O)N1 (stereo not given)	i	i	i	i	29	i
C=C1CCN([C@@H](CC(C)C)C(=O)O)S(=O)(=O)c2ccccc21	i	i	i	i	45	i
CCOc1cc2[nH]c(=S)n(CC3CCCN3CC)c(=O)c2cc1OCC (stereo not given)	i	i	i	i	17	i
CC1(OC(=O)C2CCCC2)C(=O)C=C2C=C(c3ccsc3)N(C3CCCC3)C=C2C1=O (stereo not given)	i	i	i	i	104	i
Cc1cc(Cl)ccc1-c1nc(NC(C)C)nc2ccsc12	nt	nt	i	i	nt	nt
CCSc1nc(O)c(CC)c(=O)n1C(C)CC (stereo not given)	i	i	i	i	39	61
CCCCNc1c(-c2ccc(OC)c(Sc3ccc(OC)cc3)c2)nc2ccccn12	i	i	i	i	37	i
CCO[C@H]1c2c(ccc3ccc(=O)oc23)OC(C)(C)[C@H]1O	i	i	i	i	i	nt
CN1CCN(C(=O)c2cc3c(c(-c4cccc(-c5cc6ccccc6o5)c4)n2)[C@H](CCO)N(S(=O)C(C)(C)C)C3)CC1 (stereo not given in full)	nt	nt	i	i	nt	nt
O=C(NCc1ccc(Cl)cc1)C1CCC(CNc2c(N3CCCC3)c(=O)c2=O)CC1 (stereo not given)	i	i	i	i	i	nt
Cc1nn(Cc2ccccc2)c(C)c1NC(=O)CSc1nc2sc3c(c2c(=O)n1C)CCC3	i	i	nt	nt	29	40
Cc1ccc(CN2CCC[C@]3(N[C@H](c4ccc(C)cc4)[C@@H]4C(=O)N(C)C(=O)[C@@H]43)C2=O)cc1	nt	nt	i	i	nt	nt
OCc1ccc(O)c2ncccc12	i	i	i	i	i	nt
O=C(c1ccco1)N1CCN(S(=O)(=O)/C=C/c2ccccc2)CC1	i	i	i	i	i	nt
CC(C)N(C)C1CCN(C(=O)Nc2ccc(Cl)cc2)CC1	i	i	i	i	i	nt
COC(=O)C1(Cc2cc(-c3ccc(Cl)cc3)no2)CCN(C(=O)OC(C)(C)C)CC1	i	i	i	i	i	nt
O=C(c1cnn2c(C(F)(F)F)cc(-c3cccs3)nc12)N1CCN(Cc2ccccc2)CC1	i	i	i	i	30	i
CCN(CC(=O)Nc1ccc(NC(C)=O)cc1)C(=O)c1ccc(N2C(=O)c3ccccc3C2=O)cc1	nt	i	i	i	nt	nt
N#Cc1ccc(NC(=O)Nc2ccc(Oc3ccc(NC(=O)Nc4ccc(C#N)cc4)cc3)cc2)cc1	i	i	i	i	19	i
O=C(NCC[C@H]1CC[C@H](NS(=O)(=O)c2ccccc2F)[C@@H](CO)O1)c1ccc(F)cc1	nt	nt	i	nt	nt	nt
CCOc1cc2[nH]c(=S)n(CCC(=O)N3CCc4ccccc4C3)c(=O)c2cc1OCC	i	i	i	i	53	48
Cc1ccccc1N1C(=O)c2sc3nc4c(c(=O)n3c2C1=O)CCC4	i	i	i	i	i	nt
CC1=C(c2ccc(C)cc2)[N+](=O)C(C)(C)N1[O-]	i	i	i	i	10	i
Cc1ccccc1-c1nc(S(=O)(=O)c2ccccc2)c(NCCN2CCOCC2)o1	nt	nt	i	i	nt	nt
COc1cc(NC(=O)c2ccccc2)ccc1NC(=O)c1cc2ccccc2o1	i	i	i	i	17	i
SMILES	APJ antagonist	CCR6 antagonist	EBI2 antag	CXCR6 inh	APJ agonist	APJ ag conf
COc1ccc(NC(=O)c2cc(-c3ccc(C)o3)nc3ccccc23)c(OC)c1	i	i	i	i	i	nt
Cc1ccc(S(=O)(=O)NCc2ccc(C(=O)N3CCN(c4ccc([N+](=O)[O-])cc4)CC3)cc2)cc1	i	i	i	i	19	i
Cc1cc(C)c2nc(C)cc(N/N=C/c3ccc(O)cc3)c2c1	i	i	i	i	42	i
COc1ccc(S(=O)(=O)N2CCCN(CC(=O)Nc3ccc(OC)c(Cl)c3)CC2)cc1	i	i	i	i	i	nt
COc1ccccc1C(=O)Nc1nc2ccccc2s1	i	i	i	i	i	nt
COc1cc(/C=N/Nc2nc(-c3ccc(S(=O)(=O)N(C)C)cc3)cs2)ccc1O	i	i	i	i	21	i
CCCC(=O)N1CCC1(C)C(=O)Nc1ccc2c(c1)CCN2C(C)=O (stereo not given)	nt	nt	i	i	nt	nt
COC(=O)c1ccc2nc(-c3cccc(Br)c3)c(Cc3ccsc3)n2c1	nt	nt	i	i	nt	nt
C/C(COc1ccccc1)=N\NC(=O)c1nnn(-c2nonc2N)c1CSc1ccccc1	i	i	i	i	19	i
CC(=O)Nc1ccc(Nc2nc(-c3cc4ccccc4oc3=O)cs2)cc1	i	i	i	i	17	i
N/C(=N\OC(=O)c1cccnc1)c1ccccc1Cl	i	i	i	i	8.9	i
NS(=O)(=O)c1ccc(NC(=O)c2ccc(S(=O)(=O)N3CCCCCC3)cc2)cc1	i	i	i	i	i	nt
COc1cc2nc(N3CCN(c4cc(C)ccc4C)CC3)nc(N)c2cc1OC	i	i	i	i	20	i
CC(C)n1c(=O)c2ccccc2n1Cc1cn(-c2ccccc2)nn1	nt	nt	i	i	nt	nt
Cc1cccc(NC(=O)Nc2ccc(Oc3c(F)c(F)c(F)c(F)c3F)cc2)c1	i	i	i	i	i	nt
Cc1ccc(-c2cc(C(=O)Nc3ccncc3)c3ccccc3n2)cc1	i	i	i	i	31	i
Cc1cccc(NC(=S)NC(=O)/C=C/c2ccccc2)n1	i	i	i	i	11	i
Cc1ccc(-n2ncc3c(N4CCN(c5ccccc5)CC4)ncnc32)c(C)c1	i	i	i	i	17	40
CC(=O)NC(CC(=O)NNC(=O)c1cc2ccccc2cc1O)c1ccccc1 (stereo not given)	i	i	i	i	30	i
COc1ccc(/C(N)=N/OC(=O)c2cccc([N+](=O)[O-])c2C)cc1	i	i	i	i	18	i
COc1cccc(OC)c1C(=O)OCC(=O)NCCNC(=O)COC(=O)c1c(OC)cccc1OC	nt	nt	i	i	nt	nt
CC(C)CCN(C(=S)NC(=O)C1CCCCC1)c1c(N)n(Cc2ccccc2)c(=O)[nH]c1=O	i	i	i	i	33	i
CCN1C(c2ccccc2)=C(c2ccccc2)S/C1=C\C=C1/SC(=S)N(C)C1=O	i	i	i	i	115	292
Cc1cc(=O)n2[nH]c(=O)c(N=Nc3ccccc3)c2[nH]1	i	i	i	i	i	nt
CCOc1ccc(Nc2nc(NCC3CCCO3)c3ccccc3n2)cc1 (stereo not given)	i	i	66	i	13	i
CCC(=O)NCCc1c[nH]c2ccccc12	i	i	i	i	i	nt
O=c1c2ccccc2sn1-c1ccc(F)cc1	i	i	i	i	i	nt
CN(C)S(=O)(=O)c1cccc(NC(=O)CSc2cccc3cccnc23)c1	i	71	i	51	i	nt

From PubChem
